Most compounds without a hit are left out; they make up all but 1.5% or so of the library.
C8 TRAIL sens = viability loss with TRAIL in NB7+C8 cells, primary screen, TRAIL sensitizer project, cell-based, ATPlite luminescence; inhibition (viability loss, TRAIL sensitization), % at 10 µM; hit rate 1% among 360,000;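 active means compounds causing at least 50% loss of cell viability in the single-dose screen, relative to plate controls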
PPC-1+TRAIL kill = compounds killing PPC-1 cancer cells with TRAIL present, primary screen, TRAIL potentiator project, ATPLite luminescence, uHTS; AID 1443, 2008; cell killing (% activity), % at 4 µM or 5 µM; hit rate 0.41% among 220,000; PPC-1 cells + TRAIL, ATPLite viability luminescence;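 active means cell killing above 50% in the first pass at 4 µM, then a duplicate retest at 5 µM averaging 50% or more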;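 further: plate controls were cells with TRAIL plus DMSO for no effect and medium-only wells lacking cells for full effect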
FLuc inhib CS = firefly luciferase enzyme inhibitors, primary screen, artefact control for luciferase-based inhibitor screens, biochemical, luminescence, ATPLite; Luciferin 4-monooxygenase (Photinus pyralis), P08659; 10 min; inhibition, % at 10 µM; hit rate 1.5% among 200,000;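 active means inhibition above about 50% when tested at 10 µM, limit read from the data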
Target sequence (P08659 whole entry, looked up): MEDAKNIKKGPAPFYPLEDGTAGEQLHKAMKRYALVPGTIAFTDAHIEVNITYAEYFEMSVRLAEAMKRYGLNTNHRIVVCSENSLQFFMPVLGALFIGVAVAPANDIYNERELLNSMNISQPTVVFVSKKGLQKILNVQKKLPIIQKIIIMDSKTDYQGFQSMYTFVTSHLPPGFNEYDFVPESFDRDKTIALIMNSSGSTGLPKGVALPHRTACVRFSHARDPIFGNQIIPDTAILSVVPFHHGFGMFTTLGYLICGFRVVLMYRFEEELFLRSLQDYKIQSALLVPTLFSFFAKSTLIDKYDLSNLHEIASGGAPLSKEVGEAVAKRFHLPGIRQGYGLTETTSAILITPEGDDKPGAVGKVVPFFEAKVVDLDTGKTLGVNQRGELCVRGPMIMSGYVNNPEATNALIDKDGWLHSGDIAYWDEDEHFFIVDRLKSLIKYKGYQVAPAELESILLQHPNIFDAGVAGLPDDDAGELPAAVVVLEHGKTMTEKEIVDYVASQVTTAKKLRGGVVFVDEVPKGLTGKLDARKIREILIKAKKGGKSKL
FLuc act counter = FLuc activators, initial screening, artefact control for FLuc-dependent activation tests, biochemical, ATPlite luminescence. ATPlite luciferase biochemical, 10 min; 0 = ATP-free wells, 1 = DMSO control. AID 1027, 2008. 200,000 tested, under 10 active. activation factor at 10 µM;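 active means luciferase activation factor, scaled between plate controls, of at least 2 with compound at 10 µM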
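test system = cell-free luciferase reagent | medium = PBS as buffer for the ATP substrate | dosing = test compounds dosed from 2 mM stocks in 100% DMSO | incubation = 10 min at ambient temperature | detection = luminescence measurement of luciferase light output | benchmarks = low control with PBS replacing ATP, high control enzyme plus ATP without compound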
Active calls of the source: *; . = no result given.

SMILES	C8 TRAIL sens	PPC-1+TRAIL kill	FLuc inhib CS	FLuc act counter
Cn1c(=N)n(CC(=O)c2ccc(F)cc2)c2ccccc21	80.3*	.	.	.
COc1ccc(NC(=O)C2(C)Cc3c(-c4cccc(NC(C)=O)c4)ccnc3O2)cn1 (configuration not stated)	13.0	.	.	.
CC(=O)c1c(C)[nH]c(C(=O)Nc2ccccn2)c1C	51.2*	.	.	.
CCOC(=O)c1sc(NC(=O)c2ccc(C)s2)cc1C	48.2	38.3	62.2*	0.4
COCC(C)Nc1ncnc2c1cnn2-c1ccc(Cl)cc1 (configuration not stated)	20.7	.	32.9	0.7
Cc1cc(C(=O)COC(=O)c2cccnc2Cl)c(C)n1C	64.2*	.	.	.
COc1ccc(C(=O)Nc2cc(OC)nc(OC)n2)cc1	44.7	39.7	76.2*	0.2
Cc1ccccc1C(=O)NCC(=O)N1CCN(C/C=C/c2ccccc2)CC1	-14.3	.	.	.
Nc1nc(-c2ccc(Oc3ccccc3)cc2)cs1	10.3	.	.	.
O=C1c2cccc(NCCNCCO)c2C(=O)c2cccc(NCCNCCO)c21	64.1*	.	.	.
Cc1nn(-c2ccccc2)c(C)c1-c1cc(C(=O)N/N=C/c2ccc(O)cc2)[nH]n1	49.6*	2.8	.	.
COC(=O)c1ccc(NC(=O)c2nc(S(=O)(=O)Cc3cccc(C)c3)ncc2Cl)cc1	42.6	.	.	.
COc1ccc(-n2ncc3c(NCC(C)C)ncnc32)cc1	49.0	27.0	70.7*	0.3
N#C/C(=C/c1ccc(N2CCCCC2)o1)C(=O)Nc1ccc(Cl)cc1	22.6	6.9	31.1	0.7
O=c1c2ccccc2oc2ccc(NCCCn3ccnc3)cc12	50.4*	.	.	.
O=C(NC(=S)Nc1ccccn1)c1ccco1	23.3	10.7	28.0	0.7
Cc1cc(Cl)n2c(nc3ccccc32)c1C#N	-2.0	4.4	-1.6	1
Oc1ccc(C=Nc2ccc3ncccc3c2)c(O)c1	.	16.7	4.3	1
COc1ccc(/C=C2\SC(=N)N(c3nccs3)C2=O)cc1OC	36.3	29.1	77.3*	0.2
O=C1/C(=C\c2cccs2)Sc2ccc3ccccc3c21	37.3	12.0	54.4*	0.5
CCN1CCN(Cc2ccc(NC(=O)c3ccc(C)c(NC(=O)c4cncc(-c5cccs5)c4)c3)cc2C(F)(F)F)CC1	69.7*	.	.	.
O=C(COC(=O)/C=C/c1ccccc1)NC(=O)NCc1ccccc1	-1.2	.	.	.
Cc1cc(NC(=O)CSc2nnc(-c3cccc(Cl)c3)o2)no1	6.8	.	.	.
COc1ccc2nc(NNC(=O)c3cc(=O)c4ccccc4o3)sc2c1	48.0*	15.5	69.0*	0.3
COc1ccc(C(=O)Nc2ccccc2C(N)=O)cc1	51.6*	32.5	73.5*	0.3
SMILES	C8 TRAIL sens	PPC-1+TRAIL kill	FLuc inhib CS	FLuc act counter
O=C(NCCc1cnn(-c2ccccc2)c1)c1cc(COc2c(F)cccc2F)on1	2.8	-5.5	-7.9	1.1
N#C/C(=C/c1ccc(N2CCOCC2)o1)c1nc2ccccc2[nH]1	43.0	-35.0	81.8*	0.2
COc1ccc(-c2cc3c(=O)n(CC(=O)NCc4ccc(Cl)cc4)ncn3n2)cc1	11.5	.	.	.
O=C(N/N=C/c1cccs1)c1ccccn1	8.6	4.7	51.1*	0.5
CCOc1ccc(NC(=O)CN2CCN(c3ccc(F)cc3)CC2)cc1S(=O)(=O)N1CCCC1	4.0	.	.	.
CSc1ncccc1C(=O)OCC(=O)c1cc(C)n(CC2CCCO2)c1C (configuration not stated)	47.6*	31.7	.	.
CCOC(=O)[C@@H]1C(c2c(OC)cc(OC)cc2OC)=NO[C@@H]1C(=O)OCC	2.4	-2.1	-5.2	1.1
Cc1ccc(/C=C2/SC(=O)N(CC(=O)N3CCOCC3)C2=O)s1	-2.0	33.5	-0.7	1
NC(=O)CSc1nc(C2CC2)nc2sc3c(c12)CCCC3	29.3	36.1	51.6*	0.5
CN(C(=O)COC(=O)c1cnc(Cl)c(Cl)c1)C1CCCCC1	69.0*	.	.	.
NC(=O)c1oc2ccccc2c1NC(=O)c1ccc([N+](=O)[O-])o1	74.4*	.	.	.
Clc1ccc(-c2cn3ccccc3n2)cc1	44.3	.	.	.
COc1ccc(-c2cccc(NC(=O)c3ccco3)c2)nn1	4.4	.	.	.
CC(=O)c1sc(NC(=O)c2ccc(C(C)(C)C)cc2)nc1C	54.8*	26.9	29.9	0.7
c1ccc(C2=NNC(=NC3CC3)SC2)cc1	17.3	32.7	62.1*	0.4
CCN(CC)c1ccc(C(=C2C=CC(=[N+](CC)CC)C=C2)c2ccccc2)cc1	89.4*	.	.	.
O=C(NCCN1CCOCC1)c1cc(-c2ccc(F)cc2)nc2ccccc12	5.9	.	.	.
COc1cc(C(=O)Oc2ccccc2/C=N/NC(=O)c2ccc(C)cc2)cc(OC)c1OC	50.1*	46.8	14.9	0.9
Cc1cccc(C)c1N(CC(=O)NCc1ccco1)C(=O)CNS(=O)(=O)c1ccc(F)cc1	8.5	.	.	.
Cn1ccc(CC(=O)N2CCC(N3CCC(C(=O)N4CCCC4)CC3)CC2)c1	43.7	0.0	.	.
COc1ccc(SCCN2CC[C@@H](C(C)(C)C)CCC2=O)cc1	9.4	.	.	.
CC1CCc2c(sc3nc(CN4CCN(S(=O)(=O)c5ccccc5[N+](=O)[O-])CC4)[nH]c(=O)c23)C1 (configuration not stated)	3.3	-9.1	-5.5	1.1
COc1cc(C(=O)OCC(=O)c2cc(C)n(CC3CCCO3)c2C)cc(OC)c1C (configuration not stated)	7.0	.	.	.
O=C(CCC1CCCC1)Nc1ccc(OCC(=O)N2CCOCC2)cc1	42.2	39.4	73.2*	0.3
CCn1c(C)cc(C(=O)COC(=O)c2cccnc2SC)c1C	18.8	.	.	.
SMILES	C8 TRAIL sens	PPC-1+TRAIL kill	FLuc inhib CS	FLuc act counter
CN(C)C1=NC[C@H](Cc2ccccc2)N1CC1CCC(C(C)(C)C)CC1 (some centres not stated)	16.0	.	.	.
Cc1ccc(C2=NNC(c3cccc(F)c3)S2)cc1 (configuration not stated)	65.9*	.	84.0*	0.2
CC(C)Oc1ccc(-c2cc(C(=O)NCCN3CCOCC3)c3ccccc3n2)cc1	43.3	48.6	65.0*	0.3
CC(NS(=O)(=O)c1ccccc1)C1COc2ccccc2O1 (configuration not stated)	7.9	12.5	-8.8	1.1
COc1ccc2nc(NC(=O)CSc3nnc(-c4ccoc4C)n3C)sc2c1	12.9	23.6	59.9*	0.4
COc1ccc(N=Cc2c(O)[nH]c3ccccc23)cc1	24.2	4.1	51.8*	0.5
COC(=O)[C@@H](Cc1c[nH]c2ccccc12)NC(=O)CCC(=O)c1ccc(Br)cc1	-13.6	.	.	.
O=C(Nc1nc2ccc(Cl)cc2s1)c1ccco1	40.4	7.7	62.8*	0.4
CCCCCn1c2c(c(=N)c3ccccc31)CCC2	0.5	-0.6	.	.
CCCNC(=O)C(Cc1ccc(C(F)(F)P(=O)(OCC)OCC)cc1)NC(=O)c1ccc(C#N)cc1 (configuration not stated)	-8.7	.	.	.
COc1ccc(-c2cc(C(=O)N3CCN(c4ccccc4O)CC3)c3ccccc3n2)cc1	63.3*	.	.	.
COc1ccc(/C=C/C(=O)Nc2ccc(OC)nc2)cc1	13.5	26.6	22.4	0.8
CC(C)c1ccc(/C=C2\SC(=S)N(CCC(=O)N3CCCCC3CCO)C2=O)cc1 (configuration not stated)	60.3*	.	.	.
CC(C)c1ccc(OCc2nc(-c3ccccn3)no2)c(Br)c1	14.7	-2.4	35.6	0.6
CCOC(=O)N1CCC(NC(=O)c2cnc3n(c2=O)CCS3)CC1	6.0	20.8	-2.7	1
